Assay [1] concerns the target T1, Coagulation factor X (Homo sapiens, UniProt P00742). As to the kind of experiment: Inhibition of human factor 10a using S-2222 chromogenic substrate assessed as hydrolysis at 1.36 uM by microplate reader. In a few lines:
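Purified human fXa with chromogenic substrate S-2222 and inhibitor in 0.05 M Tris-HCl pH 8.4 or 0.15 M NaCl; reaction started with enzyme. Hydrolysis read continuously at 405 nm, 37 °C. Percent inhibition at final inhibitor 1.36 µM, single run.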

The target in assay [2] is T1, Coagulation factor X. As to the kind of experiment: Inhibition of human factor 10a using S-2222 chromogenic substrate assessed as hydrolysis by microplate reader.
The next assay deals with Mus musculus. As to the kind of experiment: Anticoagulant activity in ICR mouse plasma assessed as prolongation of prothombin time at 100 mg/kg, po after 0.5 to 2 hrs relative to untreated control. The assay is classed as functional. The gist of the method:
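Male ICR mice (30–37 g) given compound dissolved or suspended in 0.5% methyl cellulose, 100 mg/kg by gastric tube. PT measured by coagulometer at 37 °C with thromboplastin; expressed as fold of vehicle-treated baseline; n = 3.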

In assay [3] the test system is Plasma. As to the kind of experiment: Anticoagulant activity in human plasma assessed as concentration required to double clotting time. The assay is classed as functional. In a few lines: (§1)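 Citrated plasma (human or mouse) spun at 3000 rpm for 10 min and stored at −40 °C. Clotting times read on a coagulometer at 37 °C; PT with thromboplastin, compared with a distilled water control. CT2 (concentration doubling clotting time) taken from each concentration–response curve; three determinations, mean reported.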

The test system of assay [4] is Plasma. As to the kind of experiment: Anticoagulant activity in mouse plasma assessed as concentration required to prolong prothombin time. The assay is classed as functional. The gist of the method: as §1
In another assay the target is Trypsin (Homo sapiens, UniProt P07477+P07478+P35030). As to the kind of experiment: Inhibition of human Trypsin using S-2222 chromogenic substrate assessed as hydrolysis by microplate reader.
The next assay addresses Prothrombin (Homo sapiens, UniProt P00734). As to the kind of experiment: Inhibition of human Thrombin using S-2238 chromogenic substrate assessed as hydrolysis by microplate reader.

Active and inactive are the calls of the source. The rule behind the calls is not given here. Some results are limits rather than exact numbers.

T1 sequence (P00742 41-179 limits assumed): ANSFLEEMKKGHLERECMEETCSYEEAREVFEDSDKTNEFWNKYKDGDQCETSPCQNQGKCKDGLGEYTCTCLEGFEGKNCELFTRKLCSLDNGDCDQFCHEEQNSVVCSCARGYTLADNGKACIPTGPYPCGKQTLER
T1 sequence (P00742 235-488 limits assumed): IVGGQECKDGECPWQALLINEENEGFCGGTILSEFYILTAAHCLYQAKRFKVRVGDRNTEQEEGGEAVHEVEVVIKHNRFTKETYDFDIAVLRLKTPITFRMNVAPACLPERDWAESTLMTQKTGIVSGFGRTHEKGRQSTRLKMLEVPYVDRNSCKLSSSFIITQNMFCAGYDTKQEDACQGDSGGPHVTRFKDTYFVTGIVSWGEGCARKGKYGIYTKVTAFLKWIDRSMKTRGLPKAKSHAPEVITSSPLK

On to `CN1CCCN(c2ccc(C(=O)Nc3ccccc3C(=O)Nc3ccc(Cl)cc3)cc2)CC1`, for which the inhibition at Coagulation factor X [1] was determined as 100%.

For the molecule `Cc1cccc(NC(=O)c2ccccc2NC(=O)c2ccc(N3CCCN(C)CC3)cc2)c1`, the inhibition at Coagulation factor X [1] stood at 88%. On to `Cc1cc(NC(=O)c2ccccc2NC(=O)c2ccc(N3CCCN(C)CC3)cc2)sn1`, for which the inhibition result at Coagulation factor X [1] is “inactive”. Take `COc1cccc(NC(=O)c2ccccc2NC(=O)c2ccc(N3CCCN(C)CC3)cc2)c1`: the inhibition at Coagulation factor X [1] came out at 40%. In the case of `Cc1cc(NC(=O)c2ccccc2NC(=O)c2ccc(N3CCCN(C)CC3)cc2)n[nH]1`, the inhibition result at Coagulation factor X [1] was “inactive”.

As to `CN1CCCN(c2ccc(C(=O)Nc3c(O)cccc3C(=O)Nc3ccc(Cl)cn3)cc2)CC1.Cl`, the IC50 on Coagulation factor X [2] was found to be 16 nM. Also, the Ratio in the assay with Mus musculus is recorded as 3.61. Taken in the same sequence, the figures for `CN1CCCN(c2ccc(C(=O)Nc3c(O)cc(Cl)cc3C(=O)Nc3ccc(Cl)cn3)cc2)CC1.Cl` were 8.7 nM and 7.8. As for `CN1CCCN(c2ccc(C(=O)Nc3ccccc3C(=O)Nc3ccccc3Cl)cc2)CC1`, the inhibition at Coagulation factor X [1] was found to be 11%. On to `Cc1ccc(NC(=O)c2cccc(O)c2NC(=O)c2ccc(N3CCCN(C)CC3)cc2)cc1.Cl`, for which the IC50 at Coagulation factor X [2] came to 68 nM. For the same molecule, in the assay with Mus musculus, the Ratio stood at 2.11. As to `CN1CCCN(c2ccc(C(=O)Nc3ccccc3C(=O)Nc3nc4ccccc4[nH]3)cc2)CC1`, the inhibition entry on Coagulation factor X [1] was “inactive”. On to `CN1CCCN(c2ccc(C(=O)Nc3c(O)cccc3C(=O)Nc3ccc(Cl)cc3)cc2)CC1.Cl`, for which the IC50 at Coagulation factor X [2] amounted to 6.9 nM. In the assay on Mus musculus, the Ratio is recorded as 2.67. Regarding `Cc1ccnc(NC(=O)c2ccccc2NC(=O)c2ccc(N3CCCN(C)CC3)cc2)c1`, on Coagulation factor X [1], the inhibition was 56%. `COc1ccc(NC(=O)c2cc(Cl)cc(O)c2NC(=O)c2ccc(N3CCCN(C)CC3)cc2)cc1.Cl`: the IC50 on Coagulation factor X [2] came to 68 nM. Besides, the Ratio in the assay with Mus musculus turned out to be 3.91. `COc1ccc(NC(=O)c2ccccc2NC(=O)c2ccc(N3CCCN(C)CC3)cc2)cn1`: at Coagulation factor X [1], the inhibition was 7%.

Take `CS(=O)(=O)c1ccccc1-c1ccc(NC(=O)c2cc(C(F)(F)F)nn2-c2cccc(CN)c2)c(F)c1.Cl`: the results for the Activity in the assay on Plasma [3] and in the assay with Plasma [4] were 0.67 µM and 0.7 µM, respectively. In the case of `CN1CCCN(c2ccc(C(=O)Nc3ccccc3C(=O)Nc3cccc(Cl)c3)cc2)CC1`, the inhibition on Coagulation factor X [1] turned out to be 76%. Take `COc1ccc(NC(=O)c2cccc(O)c2NC(=O)c2ccc(N3CCCN(C)CC3)cc2)nc1.Cl`: the IC50 at Coagulation factor X [2] was found to be 220 nM. Further, the Ratio in the assay with Mus musculus stood at 2.03. As to `CN1CCCN(c2ccc(C(=O)Nc3ccc(Cl)cc3C(=O)Nc3ccc(Cl)cn3)cc2)CC1.Cl`, the concentration for half-maximal inhibition (IC50) on Coagulation factor X [2] stood at 3.6 nM. For the same molecule, the Ratio in the assay with Mus musculus is listed as 1.21.

Regarding `CN1CCCN(c2ccc(C(=O)Nc3c(O[C@@H]4O[C@H](C(=O)O)[C@@H](O)[C@H](O)[C@H]4O)cc(Cl)cc3C(=O)Nc3ccc(Cl)cn3)cc2)CC1`, the Activity in the assay on Plasma [3] worked out at 0.27 µM; in the assay on Plasma [4], 0.28 µM. In addition, the values for the IC50 on Coagulation factor X [2], on Trypsin and on Prothrombin were 1.5 nM, over 100000 nM and over 100000 nM, respectively. `COc1ccc(NC(=O)c2ccccc2NC(=O)c2ccc(N3CCCN(C)CC3)cc2)cc1OC`: the inhibition result at Coagulation factor X [1] is “inactive”. Consider `Cc1cccc(NC(=O)c2ccccc2NC(=O)c2ccc(N3CCCN(C)CC3)cc2)n1`, for which the inhibition at Coagulation factor X [1] was found to be 9%. Turning to `Cc1ccc(NC(=O)c2ccccc2NC(=O)c2ccc(N3CCCN(C)CC3)cc2)nc1`, the inhibition at Coagulation factor X [1] was 73%. On to `COc1ccc(NC(=O)c2ccccc2NC(=O)c2ccc(N3CCCN(C)CC3)cc2)cc1.Cl`, for which, in the assay on Mus musculus, the Ratio is 1.02. On Coagulation factor X [1], the inhibition amounted to 85%. As for `CN1CCCN(c2ccc(C(=O)Nc3ccccc3C(=O)Nc3ccc4ccccc4n3)cc2)CC1`, the inhibition entry at Coagulation factor X [1] was “inactive”.

On to `COc1ccc(NC(=O)c2ccc(C)c(O)c2NC(=O)c2ccc(N3CCCN(C)CC3)cc2)cc1.Cl`, for which the IC50 at Coagulation factor X [2] was found to be 61 nM. Also, in the assay on Mus musculus, the Ratio is 0.95. Take `COc1ccc(NC(=O)c2cccc(O[C@@H]3O[C@H](C(=O)O)[C@@H](O)[C@H](O)[C@H]3O)c2NC(=O)c2ccc(N3CCCN(C)CC3)cc2)cc1`: the IC50 at Coagulation factor X [2] came to 66 nM. As for `CN1CCCN(c2ccc(C(=O)Nc3ccccc3C(=O)Nc3ccc(OC(F)(F)F)cc3)cc2)CC1`, on Coagulation factor X [1], the inhibition turned out to be 32%. For the molecule `CN1CCCN(c2ccc(C(=O)Nc3ccccc3C(=O)Nc3ccccn3)cc2)CC1`, the inhibition on Coagulation factor X [1] was determined as 38%. As for `CCc1ccc(NC(=O)c2ccccc2NC(=O)c2ccc(N3CCCN(C)CC3)cc2)cc1`, the inhibition on Coagulation factor X [1] is 15%.

Turning to `CN1CCCN(c2ccc(C(=O)Nc3ccccc3C(=O)Nc3ccc(Oc4ccccc4)cc3)cc2)CC1`, at Coagulation factor X [1], the inhibition was 22%. On to `COc1ccc(NC(=O)c2cccc(O)c2NC(=O)c2ccc(N3CCCN(C)CC3)cc2)cc1.Cl`, for which the IC50 at Coagulation factor X [2] stood at 150 nM. Also, the Ratio in the assay on Mus musculus worked out at 1.97.

Take `Cc1ccc(NC(=O)c2ccccc2NC(=O)c2ccc(N3CCCN(C)CC3)cc2)cc1`: at Coagulation factor X [1], the inhibition is 94%.

`CN1CCCN(c2ccc(C(=O)Nc3ccccc3C(=O)Nc3ccc(N(C)C)cc3)cc2)CC1`: at Coagulation factor X [1], the inhibition was determined as 24%. Consider `Cc1ccccc1NC(=O)c1ccccc1NC(=O)c1ccc(N2CCCN(C)CC2)cc1`, for which, at Coagulation factor X [1], the inhibition is 16%. For `COc1ccc(NC(=O)c2ccccc2NC(=O)c2ccc(N3CCCN(C)CC3)cc2)cc1Cl`, on Coagulation factor X [1], the inhibition was 39%. Regarding `Cc1ccc(NC(=O)c2cccc(O)c2NC(=O)c2ccc(N3CCCN(C)CC3)cc2)nc1.Cl`, the IC50 on Coagulation factor X [2] was 290 nM. Moreover, the Ratio with Mus musculus is 2.13.

Take `CC(C)c1ccc(NC(=O)c2ccccc2NC(=O)c2ccc(N3CCCN(C)CC3)cc2)cc1`: the inhibition at Coagulation factor X [1] is 23%.

The values above are taken from ChEMBL document CHEMBL3352298, “Identification of potent orally active factor Xa inhibitors based on conjugation strategy and application of predictable fragment recommender system” (Bioorg Med Chem, 2015).
